The structures appear in SMILES notation.

Consider 13 compounds from ChEMBL document CHEMBL1136239, “Bicyclo[2.2.1]heptanes as novel triple re-uptake inhibitors for the treatment of depression” (Bioorg Med Chem Lett, 2003).

Assay [1] concerns the target T1, Sodium-dependent dopamine transporter (Homo sapiens, UniProt Q01959). As to the kind of experiment: Displacement of [3H]WIN-35428 from Dopamine transporter. Summed up: (§1)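 Radioligand binding: inhibitory binding constants measured against a known radiolabelled re-uptake inhibitor. Ligands were [3H]citalopram for SERT, [3H]WIN35,428 for DAT and [3H]nisoxetine for NET. Values are means of three experiments; minimum significant ratio < 3.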

For assay [2], the target named is T2, Sodium-dependent noradrenaline transporter (Homo sapiens, UniProt P23975). The experiment in a line: Displacement of [3H]-Nisoxetine from norepinephrine transporter. (In a radioligand displacement assay an active substance lowers the binding of a labelled ligand.)
T2 sequence (P23975 whole entry): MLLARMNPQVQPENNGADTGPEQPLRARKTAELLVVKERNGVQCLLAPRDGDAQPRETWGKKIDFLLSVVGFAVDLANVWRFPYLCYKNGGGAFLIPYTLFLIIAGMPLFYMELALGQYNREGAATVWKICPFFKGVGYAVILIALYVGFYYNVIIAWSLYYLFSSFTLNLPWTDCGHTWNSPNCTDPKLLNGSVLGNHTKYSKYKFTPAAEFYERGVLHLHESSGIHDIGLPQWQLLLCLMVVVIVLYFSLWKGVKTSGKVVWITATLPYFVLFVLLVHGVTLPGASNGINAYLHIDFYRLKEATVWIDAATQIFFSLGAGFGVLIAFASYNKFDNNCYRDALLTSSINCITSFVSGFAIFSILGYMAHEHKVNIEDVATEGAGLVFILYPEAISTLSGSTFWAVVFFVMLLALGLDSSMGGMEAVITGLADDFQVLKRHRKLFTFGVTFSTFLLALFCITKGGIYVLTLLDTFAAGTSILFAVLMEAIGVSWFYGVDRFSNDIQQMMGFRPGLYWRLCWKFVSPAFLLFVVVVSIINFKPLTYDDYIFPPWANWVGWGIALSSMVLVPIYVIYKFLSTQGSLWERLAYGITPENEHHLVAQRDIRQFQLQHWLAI
Assay [3] concerns the target T3, Sodium-dependent serotonin transporter (Homo sapiens, UniProt P31645). As to the kind of experiment: Displacement of [3H]-citalopram from Serotonin transporter. Summed up: as §1
The target of assay [4] is T3, Sodium-dependent serotonin transporter. As to the kind of experiment: In vitro ability of compound to inhibit 5-HT re-uptake of radiolabeled [3H]-tritium transmitter into synaptosome. It counts as tissue-based, Brain.
In assay [5] the target is T1, Sodium-dependent dopamine transporter. As to the kind of experiment: In vitro inhibition of DA re-uptake into synaptosome. It counts as functional, tissue-based, Brain.
In assay [6] the target is Sodium-dependent serotonin transporter (Mus musculus) (UniProt Q60857). The experiment in a line: In vivo potentiation of compound towards Serotonin transporter after po administration. It counts as functional, organism-based. Summed up: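 Oral dosing, read-out from the 5-HTP test. The value is the minimum effective dose (EDmin) in mg/kg po.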
Sequence of Sodium-dependent serotonin transporter (Mus musculus) (Q60857 whole entry): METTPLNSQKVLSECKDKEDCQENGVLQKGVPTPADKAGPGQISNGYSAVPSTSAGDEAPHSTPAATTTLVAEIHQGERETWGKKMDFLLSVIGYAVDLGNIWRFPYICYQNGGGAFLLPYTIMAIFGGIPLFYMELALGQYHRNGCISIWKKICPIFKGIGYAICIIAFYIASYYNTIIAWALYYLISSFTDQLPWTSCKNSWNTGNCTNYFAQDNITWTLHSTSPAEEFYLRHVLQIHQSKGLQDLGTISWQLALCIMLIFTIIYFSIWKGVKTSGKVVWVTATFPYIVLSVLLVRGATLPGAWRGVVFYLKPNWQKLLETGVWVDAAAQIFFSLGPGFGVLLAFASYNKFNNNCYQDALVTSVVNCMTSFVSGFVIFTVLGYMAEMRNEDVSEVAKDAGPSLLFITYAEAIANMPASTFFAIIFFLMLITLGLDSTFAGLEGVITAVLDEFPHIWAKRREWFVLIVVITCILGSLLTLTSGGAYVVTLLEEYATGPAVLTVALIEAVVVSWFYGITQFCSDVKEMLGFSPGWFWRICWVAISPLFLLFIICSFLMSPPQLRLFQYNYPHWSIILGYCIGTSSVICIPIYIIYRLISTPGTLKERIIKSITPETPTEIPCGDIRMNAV
Assay [7] has as its target Sodium-dependent dopamine transporter (Mus musculus) (UniProt Q61327). The experiment in a line: In vivo potentiation of compound towards Dopamine transporter after po administration was determined in mouse using mouse locomotor activity […]. It counts as functional, organism-based. An outline of the steps: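 Given by mouth and assessed in the MLA (locomotor activity) test. Reported as the minimum effective dose (EDmin), mg/kg po.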

Assay [8] deals with Sodium-dependent noradrenaline transporter (Mus musculus) (UniProt O55192). As to the kind of experiment: In vivo potentiation of compound towards norepinephrine transporter after po administration was determined in mouse using mouse apomorphine hypothermia. It counts as functional, organism-based. An outline of the steps: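 Apomorphine (APO) test after oral administration. The result is expressed as the minimum effective dose (EDmin), mg/kg po.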
Sequence of Sodium-dependent noradrenaline transporter (Mus musculus) (O55192 whole entry): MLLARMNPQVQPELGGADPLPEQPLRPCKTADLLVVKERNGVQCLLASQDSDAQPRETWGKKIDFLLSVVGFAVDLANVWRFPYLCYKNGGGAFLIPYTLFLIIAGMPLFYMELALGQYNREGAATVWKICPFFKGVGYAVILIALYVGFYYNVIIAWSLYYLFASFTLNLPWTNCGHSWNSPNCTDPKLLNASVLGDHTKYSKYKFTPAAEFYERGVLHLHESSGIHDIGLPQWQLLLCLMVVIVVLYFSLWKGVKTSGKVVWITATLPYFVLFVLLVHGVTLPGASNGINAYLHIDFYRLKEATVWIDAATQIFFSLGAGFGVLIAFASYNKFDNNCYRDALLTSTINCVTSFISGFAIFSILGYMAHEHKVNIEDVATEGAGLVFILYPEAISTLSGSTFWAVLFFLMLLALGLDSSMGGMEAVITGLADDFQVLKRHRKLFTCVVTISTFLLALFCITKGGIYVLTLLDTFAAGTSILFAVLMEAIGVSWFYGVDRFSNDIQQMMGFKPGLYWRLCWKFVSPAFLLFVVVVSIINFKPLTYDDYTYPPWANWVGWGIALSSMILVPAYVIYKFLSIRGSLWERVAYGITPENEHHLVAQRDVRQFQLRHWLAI

In assay [9] the target is T2, Sodium-dependent noradrenaline transporter. The experiment in a line: Compound was tested for its ability to displace […] from norepinephrine transporter.
Assay [10] has the same target. The experiment in a line: In vitro inhibition of [3H]NE re-uptake into synaptosome. It counts as functional, tissue-based, Brain.

T1 sequence (Q01959 whole entry): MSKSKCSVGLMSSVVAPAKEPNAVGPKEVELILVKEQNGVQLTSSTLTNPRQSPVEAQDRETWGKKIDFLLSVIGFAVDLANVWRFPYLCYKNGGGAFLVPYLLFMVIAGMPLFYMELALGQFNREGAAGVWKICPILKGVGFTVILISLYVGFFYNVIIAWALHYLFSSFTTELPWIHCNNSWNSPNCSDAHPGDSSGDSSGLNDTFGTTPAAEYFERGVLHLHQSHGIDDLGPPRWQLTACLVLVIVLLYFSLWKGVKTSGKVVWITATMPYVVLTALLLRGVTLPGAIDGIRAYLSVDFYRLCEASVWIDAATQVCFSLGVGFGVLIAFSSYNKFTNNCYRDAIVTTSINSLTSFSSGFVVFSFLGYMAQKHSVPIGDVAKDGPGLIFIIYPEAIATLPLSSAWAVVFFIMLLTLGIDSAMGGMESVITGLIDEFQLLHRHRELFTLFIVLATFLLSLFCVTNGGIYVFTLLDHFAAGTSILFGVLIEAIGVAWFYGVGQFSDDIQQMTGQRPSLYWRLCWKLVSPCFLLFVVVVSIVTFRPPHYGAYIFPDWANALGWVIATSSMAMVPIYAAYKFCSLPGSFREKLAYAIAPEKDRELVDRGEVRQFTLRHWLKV
T3 sequence (P31645 whole entry): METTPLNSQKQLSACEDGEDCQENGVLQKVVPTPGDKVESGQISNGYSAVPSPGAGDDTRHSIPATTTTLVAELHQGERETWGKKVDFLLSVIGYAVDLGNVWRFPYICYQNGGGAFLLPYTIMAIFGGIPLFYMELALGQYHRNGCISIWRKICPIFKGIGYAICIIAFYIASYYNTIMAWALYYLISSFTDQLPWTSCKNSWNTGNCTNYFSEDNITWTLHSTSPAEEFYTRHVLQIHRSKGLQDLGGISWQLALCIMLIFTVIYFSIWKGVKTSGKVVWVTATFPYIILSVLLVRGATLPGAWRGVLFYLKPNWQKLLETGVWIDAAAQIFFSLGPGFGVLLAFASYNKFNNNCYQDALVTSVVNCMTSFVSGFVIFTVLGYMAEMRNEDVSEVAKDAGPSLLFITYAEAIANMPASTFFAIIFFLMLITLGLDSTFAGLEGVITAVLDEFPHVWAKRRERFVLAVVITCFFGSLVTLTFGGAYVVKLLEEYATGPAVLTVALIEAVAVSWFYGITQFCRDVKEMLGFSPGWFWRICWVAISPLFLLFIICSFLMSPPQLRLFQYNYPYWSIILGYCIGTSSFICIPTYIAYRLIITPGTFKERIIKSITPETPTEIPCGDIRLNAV
Sequence of Sodium-dependent dopamine transporter (Mus musculus) (Q61327 whole entry): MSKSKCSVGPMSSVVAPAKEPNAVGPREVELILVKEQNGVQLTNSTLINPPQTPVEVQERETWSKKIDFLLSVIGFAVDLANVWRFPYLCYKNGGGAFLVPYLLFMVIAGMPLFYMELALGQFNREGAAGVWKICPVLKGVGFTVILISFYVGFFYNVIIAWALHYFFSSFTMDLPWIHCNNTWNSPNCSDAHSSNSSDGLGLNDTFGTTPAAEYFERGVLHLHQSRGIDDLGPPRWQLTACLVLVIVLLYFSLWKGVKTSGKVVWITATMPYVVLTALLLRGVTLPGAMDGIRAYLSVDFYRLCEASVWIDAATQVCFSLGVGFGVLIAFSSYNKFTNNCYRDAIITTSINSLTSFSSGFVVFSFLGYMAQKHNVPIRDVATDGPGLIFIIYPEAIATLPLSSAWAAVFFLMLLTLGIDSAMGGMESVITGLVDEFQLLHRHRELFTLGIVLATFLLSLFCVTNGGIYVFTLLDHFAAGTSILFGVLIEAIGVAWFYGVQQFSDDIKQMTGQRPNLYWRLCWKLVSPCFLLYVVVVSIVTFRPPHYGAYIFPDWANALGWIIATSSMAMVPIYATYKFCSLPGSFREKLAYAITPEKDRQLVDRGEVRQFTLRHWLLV

Usually Ki stands for the dissociation constant of the complex between target and ligand, obtained from inhibition or displacement. Turning to `CN(C)C[C@H]1C2CCC(C2)[C@@H]1c1ccc2cc(O)ccc2c1` (stereo partly specified), the Ki is 6 nM in assay [1], 50 nM in [2] and 47 nM in assay [3].
The corresponding values for `CN(C)C[C@H]1C2CCC(C2)[C@@H]1c1ccc2cc(F)ccc2c1` (stereo partly specified) are 50 nM, 385 nM and 2.6 nM.
By IC50 is commonly meant the concentration needed to halve the response being measured. Low readings indicate inhibition by little substance, high ones a need for much substance. `CN(C)C[C@H]1C2CCC(CC2)[C@@H]1c1cccc(Cl)c1`: the Ki came to 64 nM in [1] and 25 nM in assay [3]. The IC50 in assay [4] stood at 303 nM; in [5], 165 nM.
Regarding `CN(C)C[C@@H]1C2CCC(C2)[C@H]1c1ccc2ccccc2c1` (stereo partly specified), the Ki in assay [1] was determined as 38 nM; in assay [3], 5.8 nM. For the same compound, the figures for the IC50 in assay [4] and in [5] were 20 nM and 93 nM, respectively. The EDmin in assay [6] was > 20 mg/kg.
Consider `CN(C)CC1C2CCC(C2)C1c1ccc2ccccc2c1` (stereo unspecified), for which the Ki in [1] was determined as 18 nM; in assay [3], 2.8 nM. Moreover, the results for the IC50 in assay [4] and in assay [5] were 10 nM and 95 nM, respectively.
In the case of `CNC[C@H]1C2CCC(C2)[C@@H]1c1ccc2cc(F)ccc2c1` (stereo partly specified), the Ki in assay [1] came out at 72 nM; in assay [2], 316 nM; in assay [3], 4.4 nM.
The corresponding values for `COc1ccc2cc([C@H]3C4CCC(C4)[C@@H]3CN(C)C)ccc2c1` (stereo partly specified) are 64 nM, 68 nM and 25 nM.
As to `CN(C)C[C@H]1C2CCC(C2)[C@@H]1c1ccc2ccccc2c1` (stereo partly specified), the Ki in assay [1] was determined as 25 nM; in assay [3], 2.3 nM. Besides, the results for the EDmin in assay [7], in assay [8] and in assay [6] were 40 mg/kg, 25 mg/kg and 5 mg/kg, respectively. Besides, the values for the half-maximal inhibitory concentration (IC50) in assay [4] and in [5] were 9 nM and 76 nM, respectively.
With `CN(C)C[C@@H]1C2CCC(CC2)[C@@H]1c1ccc(Cl)c(Cl)c1`, the Ki in [1] was 7.2 nM; in [9], 44 nM; in assay [3], 57 nM. The IC50 was 270 nM in assay [4], 22 nM in assay [10] and 28 nM in assay [5].
For `CNCC1C2CCC(C2)C1c1ccc2ccccc2c1` (stereo unspecified), the figures for the Ki in assay [1] and in [3] were 25 nM and 4.9 nM, respectively. The EDmin was found to be 25 mg/kg in assay [7], 20 mg/kg in assay [8] and 20 mg/kg in assay [6]. In addition, the IC50 in assay [4] was 50 nM; in assay [5], 87 nM.
Regarding `CNC[C@H]1C2CCC(C2)[C@@H]1c1ccc2ccccc2c1` (stereo partly specified), the values for the Ki in assay [1] and in assay [3] were 41 nM and 3.6 nM, respectively. Moreover, the IC50 in assay [4] was found to be 9 nM; in [5] it was 86 nM.
Consider `CNC[C@H]1C2CCC(C2)[C@@H]1c1ccc2cc(OC)ccc2c1` (stereo partly specified), for which the Ki in [1] came to 60 nM; in assay [2], 120 nM; in [3] it was 12 nM.
Turning to `CN(C)CC1C2CCC(C2)C1c1cccc2ccccc12` (stereo unspecified), the Ki in assay [1] stood at 430 nM; in assay [3] it was 52 nM. The IC50 was 93 nM in assay [4] and 1510 nM in assay [5].
